Assay [1] deals with T1, Proteasome Macropain subunit MB1 (Homo sapiens) (UniProt P28074).
T1 sequence (whole entry): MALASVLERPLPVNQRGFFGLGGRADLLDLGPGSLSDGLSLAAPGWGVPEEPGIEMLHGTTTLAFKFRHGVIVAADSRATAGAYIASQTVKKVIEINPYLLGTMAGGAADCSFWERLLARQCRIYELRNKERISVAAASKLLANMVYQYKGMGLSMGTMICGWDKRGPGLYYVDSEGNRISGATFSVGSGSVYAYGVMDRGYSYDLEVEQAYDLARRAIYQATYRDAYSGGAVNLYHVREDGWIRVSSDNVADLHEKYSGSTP
Description: Negative allosteric modulation of SDS-activated human erythrocytes 20S proteasome chymotrypsin like activity using Suc-LLVY-AMC as substrate measured every 2 mins up to 60 mins by fluorescence assay. A digest of the protocol:
(§1)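 1.4 nM CP (0.001 mg/mL) in 50 mM Tris-HCl pH 8.0, activated with 0.005% SDS where stated, otherwise latent. Suc-LLVY-AMC at 100 μM final. AMC fluorescence read every 2 min up to 60 min at 37 °C. Activity relative to DMSO-treated enzyme, from at least three independent replicates. Peptide stocks 10 mM in DMSO.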

Assay [2] concerns the target T1, Proteasome Macropain subunit MB1 (Homo sapiens). The experiment in a line: Positive allosteric modulation of latent human erythrocytes 20S proteasome chymotrypsin like activity up to 10 uM using LFP as substrate measured every 2 mins up to 60 mins by fluorescence assay.
The target is the same in assay [3]. The experiment in a line: Negative allosteric modulation of SDS-activated human erythrocytes 20S proteasome chymotrypsin like activity up to 10 uM using LFP as substrate measured every 2 mins up to 60 mins by fluorescence assay.
Assay [4] shares this target. Description: Positive allosteric modulation of latent human erythrocytes 20S proteasome chymotrypsin like activity up to 10 uM using Suc-LLVY-AMC as substrate measured every 2 mins up to 60 mins by fluorescence assay. The method, boiled down: as §1
In assay [5] the target is T2, 20S proteasome (Homo sapiens) (UniProt P49721+P20618+P28074+P28062+P28065+P28072+P25786+P25787+P25788+P25789+P28066+P60900+O14818+Q8TAA3+P40306+A5LHX3+P49720+P28070+Q99436). Description: Negative allosteric modulation of SDS-activated human erythrocytes 20S proteasome assessed as reduction in human alpha-synuclein degradation at 1 uM after 1 hr by SDS-PAGE analysis. The method, boiled down: (§2)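 Human α-synuclein or yeast enolase digested by human 20S activated with 0.01% SDS (20S:substrate 1:100 pmol α-syn, 1:10 pmol enolase) in 20 mM HEPES pH 7.4 at 37 °C for 1 h (α-syn) or 4 h (enolase). DMSO at or below 0.05%. SDS–PAGE (12% or 10%) with Coomassie staining; remaining substrate densitometry as percent of control; at least three experiments, mean ± SEM.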

For assay [6], the target named is T2, 20S proteasome (Homo sapiens). Description: Negative allosteric modulation of SDS-activated human erythrocytes 20S proteasome assessed as reduction in human alpha-synuclein degradation at 10 uM after 1 hr by SDS-PAGE analysis. A digest of the protocol:
as §2

The target is the same in assay [7]. Description: Effect on alpha-face conformations of latent human erythrocytes 20S proteasome assessed as open state conformation at 1 uM by atomic force microscopic method (reference value: 7%).
Assay [8] has the same target. The experiment in a line: Effect on alpha-face conformations of latent human erythrocytes 20S proteasome assessed as open state conformation at 10 uM by atomic force microscopic method (reference value: 7%).
Assay [9] has the same target. Description: Effect on alpha-face conformations of latent human erythrocytes 20S proteasome assessed as intermediate state conformation at 10 uM by atomic force microscopic method (reference value: 22%).
For assay [10] the target is unchanged. The experiment in a line: Effect on alpha-face conformations of latent human erythrocytes 20S proteasome assessed as closed state conformation at 1 uM by atomic force microscopic method (reference value: 70%).
Assay [11] has the same target. Description: Effect on alpha-face conformations of latent human erythrocytes 20S proteasome assessed as closed state conformation at 10 uM by atomic force microscopic method (reference value: 70%).
Assay [12] shares this target. Description: Negative allosteric modulation of SDS-activated human erythrocytes 20S proteasome assessed as reduction in yeast enolase degradation at 1 uM after 4 hr by SDS-PAGE analysis.
Assay [13] has the same target. The experiment in a line: Negative allosteric modulation of SDS-activated human erythrocytes 20S proteasome assessed as reduction in yeast enolase degradation at 10 uM after 4 hr by SDS-PAGE analysis.
Assay [14] deals with T1, Proteasome Macropain subunit MB1 (Homo sapiens). The experiment in a line: Positive allosteric modulation of latent human erythrocytes 20S proteasome chymotrypsin like activity up to 10 uM using LFP as substrate measured every 2 mins up to 60 mins by fluorescence assay.
For assay [15], the target named is Proteasome Macropain subunit (Homo sapiens) (UniProt P49721). The experiment in a line: Negative allosteric modulation of SDS-activated human erythrocytes 20S proteasome trypsin like activity at 10 uM using Boc-LRR-AMC as substrate measured every 2 mins up to 60 mins by fluorescence assay.
The target in assay [16] is T3, Proteasome component C5 (Homo sapiens) (UniProt P20618).
T3 sequence (whole entry): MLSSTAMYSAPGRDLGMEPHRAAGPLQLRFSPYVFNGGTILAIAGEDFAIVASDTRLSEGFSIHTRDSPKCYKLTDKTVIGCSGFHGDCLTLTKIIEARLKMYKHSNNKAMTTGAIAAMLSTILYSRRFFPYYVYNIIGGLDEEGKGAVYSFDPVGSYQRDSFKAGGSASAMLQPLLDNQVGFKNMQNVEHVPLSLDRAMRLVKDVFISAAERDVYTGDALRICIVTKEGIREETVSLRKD
The experiment in a line: Negative allosteric modulation of SDS-activated human erythrocytes 20S proteasome caspase like activity at lower concentration using Z-LLE-AMC as substrate measured every 2 mins up to 60 mins by fluorescence assay.

The source made the active and inactive calls. No cut-off for these calls is given here. Residues, ends and D or L forms follow the SMILES beside them. Where only a bound is given, the exact number is not on record here.

Proteasome Macropain subunit (Homo sapiens), sequence (P49721 whole entry): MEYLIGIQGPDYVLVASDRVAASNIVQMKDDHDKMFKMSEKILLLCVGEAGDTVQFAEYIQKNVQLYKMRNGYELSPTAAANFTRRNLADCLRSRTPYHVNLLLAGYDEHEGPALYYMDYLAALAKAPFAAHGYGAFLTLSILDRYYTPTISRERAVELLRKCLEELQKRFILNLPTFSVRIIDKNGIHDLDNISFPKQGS

For `CC(C)C[C@H](NC(=O)[C@H](Cc1ccc(O)cc1)NC(=O)[C@@H]1CCCN1C(=O)[C@@H]1CCCN1C(=O)[C@H](CCCNC(=N)N)NC(=O)[C@@H]1CCCN1C(=O)[C@H](CCCNC(=N)N)NC(=O)[C@H](CCCNC(=N)N)NC(=O)[C@@H](N)CCCNC(=N)N)C(=O)N1CCC[C@H]1C(=O)N[C@@H](CCCNC(=N)N)C(=O)N[C@@H](Cc1c[nH]c2ccccc12)C(=O)NCC(=O)O` (H-RRRPRPPYLPRWG-OH), the Activity entry in assay [1] was “Dose-dependent effect”; in assay [7] it was under 3%; in assay [8], 18%; in assay [9], 25%; in assay [10] it was 73%; in [11], 57%. Also, the result in assay [2], in assay [4] and in assay [14] was inactive. In addition, the outcome in assay [3], in assay [5], in [6], in assay [12], in assay [13] and in assay [15] was Active. In [16], the outcome was Active.
